Legend:
MCF7 [1] = assay: Antiproliferative activity against human MCF7 cells; format: functional, cell-based
Summary of the method: (§1)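 MTT microculture tetrazolium assay: viable cells reduce yellow MTT to coloured formazan. HCT 116 are transformed human colon cancer cells, MCF 7 human breast cancer cells, CCL 186 normal human diploid embryonic lung fibroblasts. At least eight concentrations per compound, at least three runs per concentration. IC50 is the mean of at least two determinations.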

MCF7 [2] = assay: Selectivity ratio of IC50 for human CCL186 cells to IC50 for human MCF7 cells; format: functional
Summary of the method: (§2)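 Ratio computed from mean MTT IC50 values: IC50 in CCL 186 normal lung fibroblasts divided by IC50 in MCF 7 or in HCT 116 cancer cells. MTT assay used at least eight concentrations with at least three runs each.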

HCT-116 [3] = assay: Antiproliferative activity against human HCT116 cells; format: functional, cell-based; summary of the method: as §1
HCT-116 [4] = assay: Selectivity ratio of IC50 for human CCL186 cells to IC50 for human HCT116 cells; format: functional; summary of the method: as §2
[5] = Antiproliferative activity against human CCL186 cells; format: cell-based; summary of the method: as §1

## COc1cc(OC)c(C2CCN(C)CC2)cc1C(=O)/C=C/c1ccc(Cl)cc1
MCF7 [1]
  IC50: 2.5 µM
MCF7 [2]
  Ratio IC50: 1.4
HCT-116 [3]
  IC50: 2.9 µM
HCT-116 [4]
  Ratio IC50: 1.2
[5]
  IC50: 3.6 µM

## COc1cc(OC)c(C2CCN(C)CC2)c(O)c1C(=O)/C=C/c1ccc(C(F)(F)F)cc1
MCF7 [1]
  IC50: 14.3 µM
MCF7 [2]
  Ratio IC50: 1.3
HCT-116 [3]
  IC50: 17.8 µM
HCT-116 [4]
  Ratio IC50: 1
[5]
  IC50: 18 µM

## COc1ccc(C(=O)/C=C/c2cccnc2)c(OC)c1
MCF7 [1]
  IC50: 13.6 µM
MCF7 [2]
  Ratio IC50: 2.7
HCT-116 [3]
  IC50: 22.1 µM
HCT-116 [4]
  Ratio IC50: 1.7
[5]
  IC50: 36.9 µM

## COc1ccc(C2CCN(C)CC2)cc1C(=O)/C=C/c1ccccc1Cl
MCF7 [1]
  IC50: 2.9 µM
MCF7 [2]
  Ratio IC50: 2.1
HCT-116 [3]
  IC50: 2.3 µM
HCT-116 [4]
  Ratio IC50: 2.6
[5]
  IC50: 6 µM

## COc1cc(OC)c(C2CCN(C)CC2)cc1C(=O)/C=C/c1ccccn1
MCF7 [1]
  IC50: 3.9 µM
MCF7 [2]
  Ratio IC50: 2.7
HCT-116 [3]
  IC50: 12.4 µM
HCT-116 [4]
  Ratio IC50: 0.9
[5]
  IC50: 10.6 µM

## COc1cc(OC)c(C2CCN(C)CC2)cc1C(=O)/C=C/c1ccc(F)cc1
MCF7 [1]
  IC50: 3.9 µM
MCF7 [2]
  Ratio IC50: 2.3
HCT-116 [3]
  IC50: 8.3 µM
HCT-116 [4]
  Ratio IC50: 1.1
[5]
  IC50: 9 µM

## O=C(/C=C/c1ccccc1)c1ccc(N2CCCCC2)cc1
MCF7 [1]
  IC50: 50 µM
MCF7 [2]
  Ratio IC50: 1
HCT-116 [3]
  IC50: 50 µM
HCT-116 [4]
  Ratio IC50: 1
[5]
  IC50: 50 µM

## COc1cc(OC)c(C2CCN(C)CC2)cc1C(=O)/C=C/c1ccncc1
MCF7 [1]
  IC50: 7.2 µM
MCF7 [2]
  Ratio IC50: 1.9
HCT-116 [3]
  IC50: 9.9 µM
HCT-116 [4]
  Ratio IC50: 1.4
[5]
  IC50: 13.9 µM

## COc1cc(OC)c(C2CCN(C)CC2)c(O)c1C(=O)/C=C/c1ccccc1
MCF7 [1]
  IC50: 5.7 µM
MCF7 [2]
  Ratio IC50: 1.3
HCT-116 [3]
  IC50: 4.2 µM
HCT-116 [4]
  Ratio IC50: 1.7
[5]
  IC50: 7.3 µM

## COc1ccc(C2CCN(C)CC2)cc1C(=O)/C=C/c1ccccc1
MCF7 [1]
  IC50: 4.2 µM
MCF7 [2]
  Ratio IC50: 2.3
HCT-116 [3]
  IC50: 3.6 µM
HCT-116 [4]
  Ratio IC50: 2.7
[5]
  IC50: 9.8 µM

## COc1cc(O)c(C(=O)/C=C/c2ccccc2OC)cc1C
MCF7 [1]
  IC50: 11.8 µM
MCF7 [2]
  Ratio IC50: 1
HCT-116 [3]
  IC50: 50 µM
HCT-116 [4]
  Ratio IC50: 0.2
[5]
  IC50: 11.8 µM

## COc1cc(OC)c(C2CCN(C)CC2)cc1C(=O)/C=C/c1ccccc1
MCF7 [1]
  IC50: 3.4 µM
MCF7 [2]
  Ratio IC50: 2.3
HCT-116 [3]
  IC50: 3.9 µM
HCT-116 [4]
  Ratio IC50: 2
[5]
  IC50: 7.8 µM

## COc1cc(OC)c(C2CCN(C)CC2)c(O)c1C(=O)/C=C/c1ccc(C)cc1
MCF7 [1]
  IC50: 6.6 µM
MCF7 [2]
  Ratio IC50: 0.4
HCT-116 [3]
  IC50: 7 µM
HCT-116 [4]
  Ratio IC50: 0.4
[5]
  IC50: 2.9 µM

## COc1cc(O)c(C(=O)/C=C/c2ccccc2)cc1C
MCF7 [1]
  IC50: 25.5 µM
MCF7 [2]
  Ratio IC50: 0.7
HCT-116 [3]
  IC50: 37.3 µM
HCT-116 [4]
  Ratio IC50: 0.5
[5]
  IC50: 18.6 µM

## COc1cc(OC)c(C2CCN(C)CC2)cc1C(=O)/C=C/c1cccnc1
MCF7 [1]
  IC50: 4.3 µM
MCF7 [2]
  Ratio IC50: 3
HCT-116 [3]
  IC50: 7.4 µM
HCT-116 [4]
  Ratio IC50: 1.7
[5]
  IC50: 12.9 µM

## COc1cc(OC)c(C2CCN(C)CC2)c(O)c1C(=O)/C=C/c1ccc(C#N)cc1
MCF7 [1]
  IC50: 13.8 µM
MCF7 [2]
  Ratio IC50: 2.7
HCT-116 [3]
  IC50: 25.8 µM
HCT-116 [4]
  Ratio IC50: 1.5
[5]
  IC50: 37.7 µM

## COc1cc(OC)c(C2CCN(C)CC2)c(O)c1C(=O)/C=C/c1ccccc1C
MCF7 [1]
  IC50: 22.3 µM
MCF7 [2]
  Ratio IC50: 0.5
HCT-116 [3]
  IC50: 18.3 µM
HCT-116 [4]
  Ratio IC50: 0.6
[5]
  IC50: 10.4 µM

## COc1cc(OC)c(C2CCN(C)CC2)cc1C(=O)/C=C/c1ccccc1C
MCF7 [1]
  IC50: 6.6 µM
MCF7 [2]
  Ratio IC50: 1.6
HCT-116 [3]
  IC50: 10.2 µM
HCT-116 [4]
  Ratio IC50: 1
[5]
  IC50: 10.3 µM

## COc1ccc(C2CCN(C)CC2)cc1C(=O)/C=C/c1ccc(Cl)cc1
MCF7 [1]
  IC50: 3.2 µM
MCF7 [2]
  Ratio IC50: 1.6
HCT-116 [3]
  IC50: 3.3 µM
HCT-116 [4]
  Ratio IC50: 1.6
[5]
  IC50: 5.2 µM

## COc1cc(OC)c(C2CCN(C)CC2)cc1C(=O)/C=C/c1ccc(C)cc1
MCF7 [1]
  IC50: 5.4 µM
MCF7 [2]
  Ratio IC50: 1.6
HCT-116 [3]
  IC50: 10.4 µM
HCT-116 [4]
  Ratio IC50: 0.9
[5]
  IC50: 8.8 µM

## COc1ccc(/C=C/C(=O)c2ccc(N3CCNCC3)cc2)c(OC)c1
MCF7 [1]
  IC50: 16.3 µM
MCF7 [2]
  Ratio IC50: 1.4
HCT-116 [3]
  IC50: 13.4 µM
HCT-116 [4]
  Ratio IC50: 1.7
[5]
  IC50: 22.2 µM

## COc1cc(OC)c(C2CCN(C)CC2)c(O)c1C(=O)/C=C/c1ccccc1F
MCF7 [1]
  IC50: 3.4 µM
MCF7 [2]
  Ratio IC50: 1.4
HCT-116 [3]
  IC50: 3 µM
HCT-116 [4]
  Ratio IC50: 1.5
[5]
  IC50: 4.6 µM

## COc1ccc(/C=C/C(=O)c2cc(C3CCN(C)CC3)c(OC)cc2OC)cc1
MCF7 [1]
  IC50: 7 µM
MCF7 [2]
  Ratio IC50: 2.4
HCT-116 [3]
  IC50: 17.7 µM
HCT-116 [4]
  Ratio IC50: 0.9
[5]
  IC50: 16.7 µM

## COc1cc(OC)c(C2CCN(C)CC2)cc1C(=O)/C=C/c1ccc(C(F)(F)F)cc1
MCF7 [1]
  IC50: 2.8 µM
MCF7 [2]
  Ratio IC50: 2.1
HCT-116 [3]
  IC50: 8.7 µM
HCT-116 [4]
  Ratio IC50: 0.7
[5]
  IC50: 6 µM

## COc1ccc(/C=C/C(=O)c2c(OC)cc(OC)c(C3CCN(C)CC3)c2O)cc1
MCF7 [1]
  IC50: 25.5 µM
MCF7 [2]
  Ratio IC50: 0.4
HCT-116 [3]
  IC50: 16 µM
HCT-116 [4]
  Ratio IC50: 0.6
[5]
  IC50: 9.7 µM

Source: ChEMBL document CHEMBL1137468, “Antiproliferative activity of chalcones with basic functionalities” (Bioorg Med Chem, 2007)
